Measurements published in paper PMC12778361 (Chemical Science, 2025).
Where two headings read alike, the source gives them in different places.

What was measured:
[1] = 1 M HCl, 298 K; cited from earlier work
[2] = T1-weighted phantom images at 7 T in mouse serum and PBS; type: physicochemical; conditions: 25 °C, 0.3 mM in mouse serum
Procedure, shortened: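 T1-weighted phantoms of Gd3+ complex in mouse blood serum were imaged at 7 T. A clinical Gd3+ agent and serum alone served as comparators. A spin echo sequence was used, TE = 10 ms, TR = 400 ms, and signal intensities were read.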

[3] = cited from earlier work

Row | SMILES | kobs dissociation rate constant [1] [s⁻¹] | t1/2 dissociation half-life [1] [min] | signal intensity, T1-weighted phantom [2] | r1 relaxivity ([3]; 20 MHz, 25 °C) [mM⁻¹ s⁻¹] | kex^298 water exchange rate ([3]; SAP isomer) | ΔH≠ ([3]; SAP isomer) [kcal/mol] | ΔS≠ ([3]; SAP isomer) | kex^298 water exchange rate ([3]; TSAP isomer) | ΔH≠ ([3]; TSAP isomer) [kcal/mol] | τR^298 rotational correlation time [3] [ps]
1 | O=C([O-])CN1CCNCCN(CC(=O)[O-])CCN(CC(=O)[O-])CC1.[Gd+3] [GdDO3A] | 0.023 | 0.5 | – | – | – | – | – | – | – | –
2 | O=C([O-])CN1CCN(CC(=O)[O-])CCN(CC(=O)O)CCN(CC(=O)[O-])CC1.[Gd+3] [GdDOTA] | 1.8e-06 | 6418 | 3.97 × 10^4 | – | – | – | – | – | – | –
3 | CC(O)CN1CCN(CC(=O)[O-])CCN(CC(=O)[O-])CCN(CC(=O)[O-])CC1.[Gd+3] (centres unmarked) [GdHPDO3A] | 0.00026 | 44 | – | 4.6 | 1.56 10^6 s^−1 | 12.7 | +52 kJ mol^−1 K^−1 | 112 10^6 s^−1 | 3.59 | 65
